From PubChem BioAssay
SR-BI HDL uptake: inhibitors of mouse SR-BI mediated HDL lipid uptake. Q61009. ldlA[mSR-BI] CHO cells, DiI-HDL uptake fluorescence, 3 h. inhibition, % at 12.5 µM. actives 0.96% (n = 320,000). AID 488896;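 active = mean replicate inhibition of at least 70% and a set share of replicates each scoring 70 or more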;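 note: 0% = median of neutral control wells and 100% = median of positive control wells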
SR-BI uptake up: activators of SR-BI mediated HDL lipid uptake | actives 0.096% (n = 320,000) | CHO ldlA[mSR-BI] cells, DiI-HDL uptake fluorescence, 3 h; 100 = double the neutral-control signal | activation, % at 12.5 µM;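 active = mean replicate activation of at least 60% and every replicate at or above 60%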;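 note: 0% = median plate neutral-control signal and 100% = twice that signal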
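Material – SR-BI-overexpressing, LDLR-lacking CHO cells · Medium – BSA-supplemented, HEPES-buffered Ham's F12, pH 7.4 · Doses – single concentration · Times – compound with DiI-HDL co-incubation, 3 h at 37 °C · Measured by – bottom-read fluorescence, 550/595 nm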
CDK5 p35 inh: CDK5/p35 (human) kinase inhibition; AID 488839; actives 0.01% (n = 330,000); Recombinant CDK5/p35, ADP-Glo luminescence, 60 min; inhibition, % at 10 µM;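 active = highest replicate inhibition of at least 50% and at least 75% of replicates reaching 50%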;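 note: plate controls were DMSO neutral control for no effect and GW8510 at 10 µM for full effect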
dFosB act-1: mouse delta FosB homodimer activation; purified delta FosB, TAMRA-CDK5 oligo fluorescence polarization; percent of positive-control signal above neutral wells; activation, % at 25 µM; actives 0.99% (n = 340,000);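 active = mean activation above about 17%, with every replicate also reaching it, limit read from the data, passing the limit was not always enough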
Target sequence (P13346 whole entry, looked up): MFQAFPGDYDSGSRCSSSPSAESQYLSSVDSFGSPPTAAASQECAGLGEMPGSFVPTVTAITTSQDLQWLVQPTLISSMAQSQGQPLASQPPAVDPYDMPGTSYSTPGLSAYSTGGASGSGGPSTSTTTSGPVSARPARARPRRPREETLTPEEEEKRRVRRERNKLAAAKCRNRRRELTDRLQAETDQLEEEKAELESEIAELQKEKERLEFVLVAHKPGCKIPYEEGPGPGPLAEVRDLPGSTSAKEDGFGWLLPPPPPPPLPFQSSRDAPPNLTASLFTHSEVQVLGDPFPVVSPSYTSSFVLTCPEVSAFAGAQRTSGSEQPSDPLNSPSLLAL
dFosB act-2: delta FosB (mouse) homodimer activation. shares compounds with dFosB act-1. purified delta FosB, TAMRA-CDK5 oligo fluorescence polarization; normalised: neutral wells 0, positive control 100. activation, % at 24.9 µM. 2,400 tested, under 10 active;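 active = highest replicate activation at or above 34% and every replicate reaching that threshold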;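 note: higher polarization means more probe DNA bound by delta FosB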
* = called active by the depositor; / = no result given. Shown are actives, neighbours in structure and some others; about 2% of the full set was active somewhere.

SMILES	SR-BI HDL uptake	SR-BI uptake up	CDK5 p35 inh	dFosB act-1	dFosB act-2
O=C(/C=C/c1cccs1)NC(=S)Nc1ccc(C(=O)O)cc1	/	/	-5	0	/
O=C(Nc1ccccc1)Nc1nc(-c2ccc(Cl)cc2)cs1	38	-38	2	3	/
O=C(COC(=O)c1oc2ccccc2c1CSc1ccc(Cl)cc1)NC1CCCC1	26	-26	-2	-10	/
Cn1c2ccccc2c2cnn(CC(=O)Nc3ccc(F)cc3F)c(=O)c21	20	-20	2	21*	3
CCOc1ccc(-c2c(C(=O)N/N=C/c3cccc(Br)c3)nnn2-c2nonc2N)cc1	49	-49	-1	55*	1
CN(C)c1ccc(/C=N/Nc2cccc(C(=O)O)c2)cc1	1	-1	-1	-3	/
Cc1n[nH]c(C)c1CCCCOc1ccccc1[N+](=O)[O-]	27	-27	0	-6	/
COc1cccc(CC(=O)Nc2cccc3ccccc23)c1	1	-1	-1	-32	/
COc1ccc(/C=C2\SC(=O)N(CC(=O)NNC(=O)c3ccccc3O)C2=O)cc1	-1	1	1	67*	2
COc1ccc(N2CCN(S(=O)(=O)c3ccc4c(c3)NC(=O)CC(=O)N4)CC2)cc1	-9	9	-3	-3	/
O=C1NC(=O)/C(=C\c2ccc(OCc3cccc([N+](=O)[O-])c3)cc2)N1	18	-18	0	31*	8
OC1CCCN(Cc2cn(Cc3ccccc3)nc2-c2cc3ccccc3o2)C1 (stereo not drawn)	-3	3	3	-7	/
N#C/C(=C\c1cn(Cc2ccccc2)c2ccccc12)C(=O)NCc1ccco1	28	-28	0	8	/
CC(=O)Nc1ccc(NC(=O)c2ccc(COc3ccccc3Br)o2)cc1	4	-4	-3	69*	-8
C[N+](C)(C)CCCC(=O)c1ccc2c(c1)OCO2	13	49	0	5	/
CN(C)c1ncnc2c1C(c1ccccc1)C(C)(C)O2 (stereo not drawn)	17	-17	0	2	/
CCOc1ccc(/C=C/C2=CC(C)(C)NC(=S)N2)cc1	69	-69	-1	-11	/
C/C(=N\NC(=O)c1c(Cl)c(C)nn1C)c1cccc(NC(=O)c2cccc(F)c2)c1	61	-61	-1	-7	/
Cc1nc2cc(N3CCCCC3)c(NC(=O)c3ccncc3)cc2c(=O)n1Cc1ccccc1	19	-19	-1	24*	6
O=C(CN1C(=O)NC2(CCc3ccccc3C2)C1=O)Nc1ccc(Cl)cc1F (stereo not drawn)	-19	19	1	40*	-8
O=C(NCCC(=O)N(CCc1ccccc1)Cc1ccccc1)c1ccc(Br)cc1	-16	16	-1	-4	/
O=C(Nc1ccncc1)c1ccc2c(c1)C(=O)N(C1CCCCC1)C2=O	-24	24	-2	26*	6
COc1ccc(/C(C)=N/NC(=O)c2nnn(-c3nonc3N)c2-c2ccccc2)cc1	/	/	-4	30*	7
CCOc1ccc(S(=O)(=O)N2CCCCC2)cc1NC(=O)Cc1cccc(C(F)(F)F)c1	-23	23	0	-12	/
C=CCOc1ccc(/C=C/C(=O)OCC(=O)N2CCN(S(=O)(=O)c3ccc(C)cc3C)CC2)cc1	3	-3	-1	5	/
SMILES	SR-BI HDL uptake	SR-BI uptake up	CDK5 p35 inh	dFosB act-1	dFosB act-2
O=C(N/N=C/c1cccnc1)c1cccc(NC(=O)c2ccc(Cl)cc2)c1	29	-29	4	32*	2
N#CNC(N)=Nc1cccc(Cl)c1	37	-37	0	22*	-7
CC(C)C[C@@H](CN1CCCC1CN1C(=S)NC[C@@H]1Cc1ccc(O)cc1)N1C[C@H](Cc2ccccc2)N(CCc2ccccc2)C1=S (stereo partly drawn)	-5	5	-1	61*	6
Cc1ccc(NCc2nnc(SCC(=O)c3ccc4c(c3)OCCO4)o2)c(C)c1	26	-26	1	29*	2
Cc1cc(C)c2nc(-c3ccccn3)cc(C(=O)NCc3ccc(S(N)(=O)=O)cc3)c2c1	10	-10	0	65*	-1
COc1ccc(-n2c(=S)[nH]c3cc(C(=O)Nc4cc(C(N)=O)ccc4OC)ccc3c2=O)c(OC)c1	/	/	0	32*	3
Cc1c(C(c2ccc(O)cc2)c2c(C)n(C)n(-c3ccccc3)c2=O)c(=O)n(-c2ccccc2)n1C	-8	8	-1	-2	/
O=C(Nc1ccc(Br)cc1)c1ccc(Br)c(S(=O)(=O)Nc2cccnc2)c1	4	-4	-2	28*	-3
N#Cc1ccc(OCC(O)CN2CCC(C(O)(c3ccccc3)c3ccccc3)CC2)cc1 (stereo not drawn)	2	-2	-5	-11	/
O=C(Nc1cnccn1)Nc1ccc(Cl)cc1Cl	3	-3	-1	34*	6
CCN(CC)CCN(C(=O)c1ccc(C(=O)c2ccccc2)cc1)c1nc2c(OC)cccc2s1	46	-46	1	33*	6
CCOC(=O)c1ccc(NC(=O)CSc2nc(N3CCOCC3)nc(N3CCOCC3)n2)cc1	-11	11	0	24*	2
COc1cc(NC(=O)C2Cc3ccccc3CN2S(C)(=O)=O)cc(OC)c1 (stereo not drawn)	-8	8	2	23*	0
Clc1cccc(Nc2nc(-c3ccncc3)nc3ccccc23)c1	33	-33	2	-8	/
CC(=O)c1ccc(NC(=O)C2CCCN(S(=O)(=O)c3ccc(-n4cnnn4)cc3)C2)cc1 (stereo not drawn)	5	-5	1	9	/
CC1=C(C(N)=O)C(c2cccnc2)n2nc(SCc3ccccc3Cl)nc2N1 (stereo not drawn)	11	-11	0	101*	4
O=C(/C=C/c1ccc2c(c1)OCO2)Nc1ccc(Cl)cn1	19	-19	-1	103*	-1
CC(=O)Nc1cccc(NC(=O)Cc2nc(-c3ccccc3)sc2-c2ccc(C)cc2)c1	60	-60	0	2	/
COc1cccc(CC(NC(C)=O)C(=O)NC2CCN(C(=O)c3ccc(Cl)cc3)CC2)c1 (stereo not drawn)	10	-10	-2	3	/
O=C(N/N=C\c1ccc(CNS(=O)(=O)c2ccccc2)o1)C(=O)Nc1ccc(F)cc1	17	-17	0	38*	4
Cc1ccc(-c2nn(CC(=O)NC(C)c3ccccc3)c(=O)c3ccccc23)cc1 (stereo not drawn)	10	-10	1	28*	-22
CC1CCc2sc(C(=O)N/N=C/c3ccc([N+](=O)[O-])cc3)cc2C1 (stereo not drawn)	-10	10	-1	17*	-2
O=C1CCC(C(=O)N2CCCC(Nc3ccc(F)cc3)C2)=NN1 (stereo not drawn)	-10	10	0	3	/
